Assay results: ChEMBL document CHEMBL4406825, “Design, synthesis and preliminary bioactivity evaluations of 8-hydroxyquinoline derivatives as matrix metalloproteinase (MMP) inhibitors” (Eur J Med Chem, 2019)
Active and inactive are the calls of the source. No cut-off for these calls is given here.

Legend:
A549 [1] = test: Induction of apoptosis in human A549 cells assessed as necrotic cells at 5 uM incubated for 48 hrs by annexin V FITC and propidium iodide based flow cytometry (reference value: 0.02 %); format: functional
Summary of the method: (§1)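 A549 cells (1×10^5 cells/mL) treated 48 h at 0, 1, 5 or 10 µM; harvested, washed in cold PBS, resuspended in binding buffer with annexin V-FITC and PI, 15 min at room temperature in the dark, then analysed by flow cytometry.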

A549 [2] = test: Induction of apoptosis in human A549 cells assessed as viable cells at 10 uM incubated for 48 hrs by annexin V FITC and propidium iodide based flow cytometry (reference value: 94.7 %); format: functional; conditions: A549, 48 h, read-out: Activity; summary of the method: as §1
A549 [3] = test: Inhibition of cell invasion in human A549 cells incubated for 24 hrs by crystal violet staining based matrigel migration assay; format: functional
Summary of the method: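 As the migration setup but membrane precoated with matrigel (1:10 diluted) for 2 h at 37°C: A549 pretreated 24 h at 1, 5, 10 µM, 30,000 cells in serum-free medium above, 10% FBS below, 24 h, then fixing, 0.1% crystal violet staining and counting. Three repeats, mean ± SEM.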

A549 [4] = test: Induction of apoptosis in human A549 cells assessed as early apoptotic cells at 5 uM incubated for 48 hrs by annexin V FITC and propidium iodide based flow cytometry (reference value: 2.15 %); format: functional; summary of the method: as §1
A549 [5] = test: Down regulation of MMP9 expression in human A549 cells incubated for 24 hrs by Western blot analysis; format: functional, cell-based
Summary of the method: (§2)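 A549 cells treated 24 h at 1, 5 and 10 µM; lysates run on SDS-PAGE, transferred to PVDF, blocked in 10% dry milk/TBST, probed with rabbit anti-MMP-2, anti-MMP-9 or anti-GAPDH, then secondary antibodies and imaged.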

A549 [6] = test: Induction of apoptosis in human A549 cells assessed as necrotic cells at 1 uM incubated for 48 hrs by annexin V FITC and propidium iodide based flow cytometry (reference value: 0.02 %); format: functional; summary of the method: as §1
A549 [7] = test: Induction of apoptosis in human A549 cells assessed as viable cells at 5 uM incubated for 48 hrs by annexin V FITC and propidium iodide based flow cytometry (reference value: 94.7 %); format: functional; conditions: A549, 48 h, read-out: Activity; summary of the method: as §1
A549 [8] = test: Induction of apoptosis in human A549 cells assessed as necrotic cells at 10 uM incubated for 48 hrs by annexin V FITC and propidium iodide based flow cytometry (reference value: 0.02 %); format: functional; summary of the method: as §1
HUVEC [9] = test: Antiangiogenic activity in HUVEC assessed as inhibition of tuber formation at 10 uM incubated for 24 hrs by matrigel-based inverted microscopy; format: functional, cell-based; conditions: Homo sapiens
Summary of the method: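 HUVEC treated with compound for 24 h in serum-free RPMI1640, harvested and layered onto undiluted matrigel polymerized 2 h at 37°C; after 6 h cell organization examined by inverted microscope, with mesh number counted as the angiogenesis read-out. Tested at 10 µM.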

MCF7 = test: Antiproliferative activity against human MCF7 cells assessed as reduction in cell viability incubated for 48 hrs by MTT assay; format: functional, cell-based; conditions: MCF7, 48 h
Summary of the method: (§3)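 Cells grown in RPMI1640 with 10% FBS at 37°C, 5% CO2; seeded at 4000-5000 cells/well for 8 h, then exposed to a range of compound concentrations for 48 h. MTT added for 4 h, formazan dissolved in DMSO, absorbance at 570 nm; IC50 calculated from inhibition ratios.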

A549 [10] = test: Inhibition of cell migration in human A549 cells at 1 to 10 uM incubated for 24 hrs by crystal violet staining based transwell migration assay; format: functional
Summary of the method: (§4)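 A549 cells pretreated 24 h with compound (1, 5, 10 µM), harvested into serum-free RPMI1640; 30,000 cells placed in upper transwell chamber, lower chamber RPMI1640 + 10% FBS as chemoattractant. Migration 24 h at 37°C, 5% CO2; cells fixed MeOH/acetic acid (3:1), upper side wiped, underside stained 0.1% crystal violet and counted. Three repeats, mean ± SEM.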

A549 [11] = test: Induction of apoptosis in human A549 cells assessed as late apoptotic cells at 10 uM incubated for 48 hrs by annexin V FITC and propidium iodide based flow cytometry (reference value: 3.11 %); format: functional; summary of the method: as §1
A549 [12] = test: Induction of apoptosis in human A549 cells assessed as late apoptotic cells at 1 uM incubated for 48 hrs by annexin V FITC and propidium iodide based flow cytometry (reference value: 3.11 %); format: functional; summary of the method: as §1
A549 [13] = test: Induction of apoptosis in human A549 cells assessed as early apoptotic cells at 1 uM incubated for 48 hrs by annexin V FITC and propidium iodide based flow cytometry (reference value: 2.15 %); format: functional; summary of the method: as §1
[14] = target: T1, Matrix metalloproteinase-9 (Homo sapiens, UniProt P14780); test: Inhibition of MMP9 in human A549 cells assessed as decrease in gelatin digestion incubated for 24 hrs by coomassie brilliant blue staining-based zymographic assay; format: cell-based
Summary of the method: (§5)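 A549 cells treated 24 h at 1, 5, 10 µM; culture supernatants electrophoresed on gelatin-containing SDS-PAGE, gels washed three times in 0.25% triton, then incubated 48 h at 37°C in 50 mM Tris-HCl pH 7.5 with 0.15 M NaCl, 5 mM CaCl2, 0.05% NaN3 to reveal gelatinolytic activity.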

[15] = target: T1, Matrix metalloproteinase-9; test: Inhibition of recombinant human MMP9 using thiopeptide as substrate preincubated for 30 mins followed by substrate addition and measured every min for 20 mins by colorimetric assay
[16] = target: T2, 72 kDa type IV collagenase (Homo sapiens, UniProt P08253); test: Inhibition of MMP2 in human A549 cells assessed as decrease in gelatin digestion incubated for 24 hrs by coomassie brilliant blue staining-based zymographic assay; format: cell-based; summary of the method: as §5
Target sequence in this assay (P08253 110-660 limits assumed): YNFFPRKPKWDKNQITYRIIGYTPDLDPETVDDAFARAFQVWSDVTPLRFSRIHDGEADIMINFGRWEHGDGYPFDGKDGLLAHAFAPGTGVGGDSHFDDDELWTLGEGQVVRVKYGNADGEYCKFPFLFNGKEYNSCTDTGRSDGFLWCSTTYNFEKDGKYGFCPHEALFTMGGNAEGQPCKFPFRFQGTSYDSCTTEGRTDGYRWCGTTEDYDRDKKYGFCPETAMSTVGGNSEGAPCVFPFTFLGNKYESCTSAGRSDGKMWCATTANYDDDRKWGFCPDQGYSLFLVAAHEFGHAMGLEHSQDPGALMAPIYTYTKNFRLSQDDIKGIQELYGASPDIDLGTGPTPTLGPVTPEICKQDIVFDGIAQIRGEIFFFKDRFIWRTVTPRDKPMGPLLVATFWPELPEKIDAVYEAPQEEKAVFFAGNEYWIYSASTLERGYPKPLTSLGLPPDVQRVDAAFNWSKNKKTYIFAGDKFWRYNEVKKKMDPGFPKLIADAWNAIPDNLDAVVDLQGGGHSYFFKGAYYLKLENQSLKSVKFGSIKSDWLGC

[17] = target: T1, Matrix metalloproteinase-9; test: Inhibition of recombinant human MMP9 at 10 uM using thiopeptide as substrate preincubated for 30 mins followed by substrate addition and measured every min for 20 mins by colorimetric assay relative to control
Summary of the method: (§6)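 Colorimetric kit assay: human recombinant enzyme plus inhibitor in assay buffer for 30 min at 37 °C, then chromogenic MMP substrate added; A412 recorded each minute over 20 min. Enzyme-free blanks and inhibitor-free controls included.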

KG-1 = test: Antiproliferative activity against human KG1 cells assessed as reduction in cell viability incubated for 48 hrs by MTT assay; format: functional, cell-based; conditions: KG-1, 48 h; summary of the method: as §3
A549 [18] = test: Induction of apoptosis in human A549 cells assessed as viable cells at 1 uM incubated for 48 hrs by annexin V FITC and propidium iodide based flow cytometry (reference value: 94.7 %); format: functional; conditions: A549, 48 h, read-out: Activity; summary of the method: as §1
HL-60 = test: Antiproliferative activity against human HL60 cells assessed as reduction in cell viability incubated for 48 hrs by MTT assay; format: functional, cell-based; conditions: HL-60, 48 h; summary of the method: as §3
PC-3 = test: Antiproliferative activity against human PC3 cells assessed as reduction in cell viability incubated for 48 hrs by MTT assay; format: functional, cell-based; conditions: PC-3, 48 h; summary of the method: as §3
A549 [19] = test: Induction of apoptosis in human A549 cells assessed as late apoptotic cells at 5 uM incubated for 48 hrs by annexin V FITC and propidium iodide based flow cytometry (reference value: 3.11 %); format: functional; summary of the method: as §1
[20] = target: T2, 72 kDa type IV collagenase; test: Inhibition of recombinant human MMP2 at 10 uM using thiopeptide as substrate preincubated for 30 mins followed by substrate addition and measured every min for 20 mins by colorimetric assay relative to control; summary of the method: as §6
Target sequence in this assay (P08253 110-660 limits assumed): as above

K562 = test: Antiproliferative activity against human K562 cells assessed as reduction in cell viability incubated for 48 hrs by MTT assay; format: functional, cell-based; conditions: K562, 48 h; summary of the method: as §3
[21] = target: T2, 72 kDa type IV collagenase; test: Inhibition of recombinant human MMP2 using thiopeptide as substrate preincubated for 30 mins followed by substrate addition and measured every mins for 20 min by colorimetric assay
Target sequence in this assay (P08253 whole entry): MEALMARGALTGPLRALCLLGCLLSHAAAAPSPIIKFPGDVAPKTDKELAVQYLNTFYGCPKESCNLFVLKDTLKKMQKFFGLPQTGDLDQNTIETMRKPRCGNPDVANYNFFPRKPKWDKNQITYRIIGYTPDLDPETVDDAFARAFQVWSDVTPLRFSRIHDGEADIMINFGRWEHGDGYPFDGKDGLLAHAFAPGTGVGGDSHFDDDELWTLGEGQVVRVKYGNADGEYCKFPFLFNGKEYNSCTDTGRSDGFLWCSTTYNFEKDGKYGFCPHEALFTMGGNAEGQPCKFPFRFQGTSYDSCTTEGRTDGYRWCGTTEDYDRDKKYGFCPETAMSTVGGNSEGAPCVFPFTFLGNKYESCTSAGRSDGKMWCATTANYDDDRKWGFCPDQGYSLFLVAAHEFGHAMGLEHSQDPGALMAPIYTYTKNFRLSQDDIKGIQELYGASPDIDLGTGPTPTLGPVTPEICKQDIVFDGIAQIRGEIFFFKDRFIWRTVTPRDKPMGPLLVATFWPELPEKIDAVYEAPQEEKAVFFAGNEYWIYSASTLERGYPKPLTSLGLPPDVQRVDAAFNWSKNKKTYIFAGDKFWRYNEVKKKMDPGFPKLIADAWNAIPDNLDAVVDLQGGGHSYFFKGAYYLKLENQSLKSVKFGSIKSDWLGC

A549 [22] = test: Antiproliferative activity against human A549 cells assessed as reduction in cell viability incubated for 48 hrs by MTT assay; format: functional, cell-based; conditions: A549, 48 h; summary of the method: as §3
A549 [23] = test: Down regulation of MMP2 expression in human A549 cells incubated for 24 hrs by Western blot analysis; format: functional, cell-based; summary of the method: as §2
HUVEC [24] = test: Cytotoxicity against HUVEC assessed as reduction in cell viability incubated for 48 hrs by MTT assay; format: cell-based; conditions: Homo sapiens; summary of the method: as §3
A549 [25] = test: Induction of apoptosis in human A549 cells assessed as early apoptotic cells at 10 uM incubated for 48 hrs by annexin V FITC and propidium iodide based flow cytometry (reference value: 2.15 %); format: functional; summary of the method: as §1
A549 [26] = test: Inhibition of cell migration in human A549 cells incubated for 24 hrs by crystal violet staining based transwell migration assay; format: functional; summary of the method: as §4
[27] = target: T1, Matrix metalloproteinase-9; test: Inhibition of recombinant human MMP9 at 25 uM using thiopeptide as substrate preincubated for 30 mins followed by substrate addition and measured every min for 20 mins by colorimetric assay relative to control
[28] = target: MMP-2/MMP-9 (Homo sapiens) (UniProt P08253+P14780); test: Selectivity ratio of IC50 for inhibition of recombinant human MMP9 to IC50 for inhibition of recombinant human MMP2
[29] = target: T1, Matrix metalloproteinase-9; test: Inhibition of recombinant human MMP9 at 50 uM using thiopeptide as substrate preincubated for 30 mins followed by substrate addition and measured every min for 20 mins by colorimetric assay relative to control

T1 sequence (P14780 whole entry): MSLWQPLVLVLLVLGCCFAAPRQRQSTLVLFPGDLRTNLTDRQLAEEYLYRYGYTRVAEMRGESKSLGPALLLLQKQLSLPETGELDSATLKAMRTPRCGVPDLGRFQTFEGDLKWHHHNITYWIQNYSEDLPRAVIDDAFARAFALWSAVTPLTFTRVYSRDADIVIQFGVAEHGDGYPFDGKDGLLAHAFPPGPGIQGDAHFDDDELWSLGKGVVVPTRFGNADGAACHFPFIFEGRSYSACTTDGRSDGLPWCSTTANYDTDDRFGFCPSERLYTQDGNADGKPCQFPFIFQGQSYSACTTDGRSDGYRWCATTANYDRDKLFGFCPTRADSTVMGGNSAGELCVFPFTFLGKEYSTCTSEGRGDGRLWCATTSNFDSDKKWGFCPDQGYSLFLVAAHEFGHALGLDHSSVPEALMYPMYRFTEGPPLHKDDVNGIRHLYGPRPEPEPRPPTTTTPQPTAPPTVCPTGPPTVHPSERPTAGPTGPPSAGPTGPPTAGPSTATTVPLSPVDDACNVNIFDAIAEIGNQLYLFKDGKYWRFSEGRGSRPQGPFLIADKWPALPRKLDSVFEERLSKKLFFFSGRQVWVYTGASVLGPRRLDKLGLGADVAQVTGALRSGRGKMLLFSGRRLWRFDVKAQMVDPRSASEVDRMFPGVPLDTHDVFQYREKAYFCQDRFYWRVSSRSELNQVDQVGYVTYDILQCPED

| SMILES | Activity (A549 [1]) [%] | viability at 10 µM (A549 [2]) [%] | Activity (A549 [4]) [%] | Activity (A549 [6]) [%] | viability at 5 µM (A549 [7]) [%] | Activity (A549 [8]) [%] | inhibition (HUVEC [9]) | IC50 (MCF7) [µM] | Activity (A549 [11]) [%] | Activity (A549 [12]) [%] | Activity (A549 [13]) [%] | IC50 [15] [µM] | inhibition [17] [%] | IC50 (KG-1) [µM] | viability at 1 µM (A549 [18]) [%] | IC50 (HL-60) [µM] | IC50 (PC-3) [µM] | Activity (A549 [19]) [%] | inhibition [20] [%] | IC50 [21] [µM] | further results |
| --- | --- | --- | --- | --- | --- | --- | --- | --- | --- | --- | --- | --- | --- | --- | --- | --- | --- | --- | --- | --- | --- |
| Cc1[nH]c2ccccc2c1CCNC(=O)CCCNCc1cc(Cl)c2cccnc2c1O | 0.027 | 62.5 | 29.4 | 0 | 64.4 | 0.46 | Active | 7.8 | 4.97 | 9.15 | 16 | 1.3 | 100 | 0.69 | 74.9 | 4 | 22 | 6.17 | 68.8 | 0.81 | inhibition (A549 [3]): Dose-dependent effect; Activity (A549 [5]): Dose-dependent effect; inhibition (A549 [10]): Active; inhibition [14]: Dose-dependent effect; inhibition [16]: Dose-dependent effect; IC50 (K562): 1.8 µM; IC50 (A549 [22]): 6.4 µM; Activity (A549 [23]): Dose-dependent effect; IC50 (HUVEC [24]): > 50 µM; Activity (A549 [25]): 32.5% |
| O=S(=O)(Nc1ccc(O)c2ncccc12)c1ccc(F)cc1 | 0.017 | 73.1 | 19.8 | 0.032 | 74.6 | 0.11 | Active | 42 | 6.57 | 6.11 | 14.4 | 11 |  | 4.6 | 79.5 | 4.6 | 18 | 5.49 |  | 8.8 | inhibition (A549 [10]): Active; IC50 (K562): 3.6 µM; IC50 (A549 [22]): 51 µM; IC50 (HUVEC [24]): > 50 µM; Activity (A549 [25]): 20.2% |
| O=C(CCCCCNCc1cc(Cl)c2cccnc2c1O)Nc1ccccc1 | 0.029 | 72.3 | 17.1 | 0.031 | 73.1 | 0.14 | Active | 4.6 | 6.54 | 7.81 | 16.4 | 0.66 | 100 | 2.3 | 75.8 | 1.8 | 8.3 | 9.75 | 100 | 0.7 | inhibition (A549 [3]): Dose-dependent effect; Activity (A549 [5]): Dose-dependent effect; inhibition [14]: Dose-dependent effect; inhibition [16]: Dose-dependent effect; inhibition (A549 [26]): Dose-dependent effect; IC50 (K562): 2.3 µM; IC50 (A549 [22]): 11 µM; Activity (A549 [23]): Dose-dependent effect; IC50 (HUVEC [24]): > 50 µM; Activity (A549 [25]): 21% |
| CN(CCCCC(=O)Nc1ccc(O)c2ncccc12)c1ccccc1 |  |  |  |  |  |  |  |  |  |  |  | > 10 | 22.2 |  |  |  |  |  | 57.5 | 7.5 | inhibition [27]: 15%; Ratio IC50 [28]: > 7; inhibition [29]: 35% |
| CN(CCCCCC(=O)Nc1ccc(O)c2ncccc12)c1ccccc1 |  |  |  |  |  |  |  |  |  |  |  | > 10 | 35.3 |  |  |  |  |  | 59.5 | 6.2 | inhibition [27]: 22%; Ratio IC50 [28]: > 7; inhibition [29]: 26% |
